{"source": "ChEMBL document CHEMBL6182837", "about": "“Discovery and biological evaluation of nitrofuranyl-pyrazolopyrimidine hybrid conjugates as potent antimicrobial agents targeting Staphylococcus aureus and methicillin-resistant S. aureus” (RSC Med Chem, 2025)", "key": {"Staphylococcus aureus [1]": {"test_system": "Staphylococcus aureus", "experiment": "Induction of resistance development in Staphylococcus aureus ATCC 29213 at 0.5 MIC measured after […]", "assay_type": "functional, organism-based", "conditions": "0.5 M", "procedure,_shortened": "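Bacteria serially passaged under sublethal drug exposure over 20 days, with MIC redetermined at each passage; vancomycin and norfloxacin as controls.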"}, "[2]": {"experiment": "Clearance in male Balb/c mouse at 30 mg/kg, po by LC-MS/MS analysis", "assay_type": "ADME, organism-based", "conditions": "in vivo", "procedure,_shortened": "(§1)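 Balb/c mice dosed 1 mg kg−1 intravenously or 30 mg kg−1 orally (2.5 mg kg−1 oral also given); plasma PK parameters derived.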"}, "[3]": {"experiment": "Terminal half life in male Balb/c mouse at 30 mg/kg, po by LC-MS/MS analysis", "assay_type": "ADME, organism-based", "conditions": "in vivo, read-out: beta t1/2 (converted)", "procedure,_shortened": "as §1"}, "[4]": {"experiment": "AUC (0 to infinity) in male Balb/c mouse at 1 mg/kg, iv by LC-MS/MS analysis", "assay_type": "ADME, organism-based", "conditions": "in vivo", "procedure,_shortened": "as §1"}, "RAW264.7": {"test_system": "RAW264.7", "experiment": "Cytotoxicity against mouse RAW264.7 cells up to 200 ug/ml incubated for 48 to 72 hrs by absorbance based assay", "assay_type": "toxicity, cell-based", "conditions": "time 48-72 hrs, dose < 200 µg/ml", "procedure,_shortened": "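MTT read-out: macrophage cells plated at 1 × 10^4 cells per well in DMEM with 10% FBS, 37 °C, 5% CO2; treatment 48 h and 72 h; 2.5 mg ml−1 MTT 3 h, formazan dissolved in DMSO, OD 570 nm; doxorubicin 10 μM control.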"}, "Escherichia coli": {"test_system": "Escherichia coli", "experiment": "Antibacterial activity against Escherichia coli ATCC 25922 incubated for 24 hrs by Alamar blue staining based microdilution method", "assay_type": "functional"}, "Staphylococcus aureus [5]": {"test_system": "Staphylococcus aureus", "experiment": "Antibacterial activity against Staphylococcus aureus ATCC 29213 infected in mouse RAW264.7 cells assessed as bacterial eradication by colony counting method", "assay_type": "functional, organism-based", "procedure,_shortened": "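RAW 264.7 macrophages infected with S. aureus, then treated with compound at multiples of MIC non-toxic to the cells; intracellular bacterial load enumerated as CFU ml−1; vancomycin comparator; one-way ANOVA versus infection control.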"}, "Staphylococcus aureus [6]": {"test_system": "Staphylococcus aureus", "experiment": "Antibacterial activity against Staphylococcus aureus SA-K2192 overexpressing TetK by Alamar blue staining based analysis", "assay_type": "functional"}, "Staphylococcus aureus [7]": {"test_system": "Staphylococcus aureus", "experiment": "Bactericidal activity against methicillin-resistant Staphylococcus aureus ATCC 15187 assessed as reduction in bacterial count at 1 to 4 times MIC by time-kill assay", "assay_type": "functional, organism-based", "conditions": "time 2-24 hrs"}, "[8]": {"experiment": "Drug metabolism in mouse liver microsomes", "assay_type": "ADME, Microsome", "conditions": "read-out: Drug metabolism"}, "[9]": {"experiment": "Clearance in male Balb/c mouse at 1 mg/kg, iv by LC-MS/MS analysis", "assay_type": "ADME, organism-based", "conditions": "in vivo", "procedure,_shortened": "as §1"}, "Staphylococcus aureus [10]": {"test_system": "Staphylococcus aureus", "experiment": "Disruption of cell membrane integrity in Staphylococcus aureus ATCC 29213 assessed as red fluorescence at 1 to 2 times MIC incubated for 2.5 hrs by DAPI/PI staining based fluorescence microscopy", "assay_type": "functional, organism-based", "procedure,_shortened": "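S. aureus treated at 1× and 2× MIC, stained with DAPI (all cells) and PI (damaged membranes), imaged by fluorescence microscopy; vancomycin 2× MIC positive control; untreated blank.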"}, "Staphylococcus aureus [11]": {"test_system": "Staphylococcus aureus", "experiment": "Synergistic bactericidal activity against Staphylococcus aureus ATCC 29213 assessed as reduction in bacterial count at 0.02 ug/ml incubated up to 8 hrs in presence of vancomycin by time-kill assay", "assay_type": "functional", "conditions": "dose 0.02 µg/ml", "procedure,_shortened": "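Time-kill with compound combined with vancomycin at synergistic concentrations (from checkerboard FIC) against S. aureus; CFU followed up to 8 h and at 24 h.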"}, "Staphylococcus aureus [12]": {"test_system": "Staphylococcus aureus", "experiment": "Disruption of pre-formed biofilms of Staphylococcus aureus ATCC 29213 at 4 to 6 times MIC incubated for 24 hrs by absorbance based method relative to control", "assay_type": "functional"}, "Staphylococcus aureus [13]": {"test_system": "Staphylococcus aureus", "experiment": "Bacteriostatic activity against Staphylococcus aureus ATCC 29213 assessed as reduction in bacterial count incubated for 2 to 24 hrs by time-kill assay", "assay_type": "functional, organism-based", "conditions": "time 2-24 hrs"}, "Staphylococcus aureus [14]": {"test_system": "Staphylococcus aureus", "experiment": "Antibacterial activity against methicillin-resistant Staphylococcus aureus ATCC 15187 incubated for 24 hrs by Alamar blue staining based microdilution method", "assay_type": "functional"}, "Staphylococcus aureus [15]": {"test_system": "Staphylococcus aureus", "experiment": "Induction of membrane permeabilization in methicillin-resistant Staphylococcus aureus ATCC 15187 at 1 to 8 times MIC measured after 80 mins by PI staining based analysis relative to control", "assay_type": "functional", "conditions": "1.333 h", "procedure,_shortened": "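Propidium iodide uptake measured over time in bacteria exposed to 1×, 2×, 4× and 8× MIC, with vancomycin 4× and 8× MIC and a blank control; percentage membrane permeabilization read up to 80 min.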"}, "Staphylococcus aureus [16]": {"test_system": "Staphylococcus aureus", "experiment": "Additive antibacterial activity against methicillin-resistant Staphylococcus aureus ATCC 15187 assessed as fractional inhibitory concentration index at 0.075 ug/ml incubated up to 24 hrs in presence of vancomycin by checkerboard analysis", "assay_type": "functional", "conditions": "dose 0.075 µg/ml", "procedure,_shortened": "(§2)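 Checkerboard microdilution in cation-adjusted MHB, done per CLSI. The compound and partner antibiotic were dissolved in DMSO. The antibiotic was serially diluted across the plate and the compound was twofold serially diluted into the wells to make the combinations. Each well received 0.1 ml of inoculum, a 0.5 McFarland suspension (1.5 × 10^8 CFU ml−1) diluted 1:100 in MHB. Plates were incubated 24 h at 37 °C, then read with Alamar blue (0.04%). FIC index was calculated.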"}, "Staphylococcus aureus [17]": {"test_system": "Staphylococcus aureus", "experiment": "Inhibition of biofilm formation of Staphylococcus aureus ATCC 29213 incubated for 27 hrs by absorbance based method", "assay_type": "functional, organism-based"}, "Staphylococcus aureus [18]": {"test_system": "Staphylococcus aureus", "experiment": "Disruption of cell membrane integrity in methicillin-resistant Staphylococcus aureus ATCC 15187 assessed as red fluorescence at 1 to 2 times MIC incubated for 2.5 hrs by DAPI/PI staining based fluorescence microscopy", "assay_type": "functional, organism-based", "procedure,_shortened": "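Bacteria treated at 1× and 2× MIC, with vancomycin 2× MIC as control and an untreated blank; stained with DAPI (all cells) and propidium iodide (membrane-damaged cells); imaged by fluorescence microscopy, red PI signal taken as membrane damage.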"}, "Staphylococcus aureus [19]": {"test_system": "Staphylococcus aureus", "experiment": "Synergistic antibacterial activity against Staphylococcus aureus ATCC 29213 assessed as fractional inhibitory concentration index at 0.02 ug/ml incubated up to 24 hrs in presence of vancomycin by checkerboard analysis", "assay_type": "functional", "conditions": "dose 0.02 µg/ml", "procedure,_shortened": "as §2"}, "Staphylococcus aureus [20]": {"test_system": "Staphylococcus aureus", "experiment": "Antibacterial activity against methicillin-resistant Staphylococcus aureus ATCC 15187 infected in mouse RAW264.7 cells assessed as bacterial eradication by colony counting method based microdilution method", "assay_type": "functional, organism-based", "procedure,_shortened": "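RAW 264.7 macrophages infected with MRSA, then treated at multiples of MIC non-toxic to the cells, with vancomycin control; intracellular bacterial load counted as CFU ml−1; compared with infection control by one-way ANOVA.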"}, "[21]": {"experiment": "AUC (0 to t) in male Balb/c mouse at 1 mg/kg, iv by LC-MS/MS analysis", "assay_type": "ADME, organism-based", "conditions": "in vivo", "procedure,_shortened": "as §1"}, "[22]": {"experiment": "AUC (0 to t) in male Balb/c mouse at 30 mg/kg, po by LC-MS/MS analysis", "assay_type": "ADME, organism-based", "conditions": "in vivo", "procedure,_shortened": "as §1"}, "Staphylococcus aureus [23]": {"test_system": "Staphylococcus aureus", "experiment": "Bactericidal activity against methicillin-resistant Staphylococcus aureus ATCC 15187 assessed as reduction in bacterial count incubated for 2 to 24 hrs by time-kill assay", "assay_type": "functional, organism-based", "conditions": "time 2-24 hrs"}, "Staphylococcus aureus [24]": {"test_system": "Staphylococcus aureus", "experiment": "Induction of resistance development in Staphylococcus aureus ATCC 29213 assessed as fold increase in MIC at 0.5 MIC measured after 20 passages relative to control", "assay_type": "functional", "procedure,_shortened": "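Bacteria were serially passaged for 20 days after exposure to a sublethal drug concentration. MIC was determined at each passage. Vancomycin and norfloxacin were run as control agents.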"}, "[25]": {"experiment": "Protein binding in plasma (unknown origin)", "assay_type": "ADME, cell-free"}, "Staphylococcus aureus [26]": {"test_system": "Staphylococcus aureus", "experiment": "Bactericidal activity against methicillin-resistant Staphylococcus aureus ATCC 15187 assessed as reduction in bacterial count at 2 times MIC measured after 8 to 10 hrs by time-kill assay", "assay_type": "functional, organism-based", "conditions": "time 8-10 hrs"}}, "note": "Calls of active or inactive are those of the source. No cut-off for these calls is given here.", "data": [{"smiles": "CCCc1nn(C)c2c(Nc3ccc(O)cc3)nc(-c3ccc([N+](=O)[O-])o3)nc12", "values": [{"measurement": "Activity", "setting": "Staphylococcus aureus [1]", "value": "inactive"}, {"measurement": "CL/F", "setting": "[2]", "value": 159, "unit": "mL/min/kg"}, {"measurement": "half-life", "setting": "[3]", "value": 21, "unit": "min"}, {"measurement": "AUC(0-inf)", "setting": "[4]", "value": 94.8, "unit": "ng·h/mL"}, {"measurement": "Activity", "setting": "RAW264.7", "value": "Non-toxic"}, {"measurement": "MIC", "setting": "Escherichia coli", "value": "inactive"}, {"measurement": "Activity", "setting": "Staphylococcus aureus [5]", "value": "Dose-dependent-effect"}, {"measurement": "MIC", "setting": "Staphylococcus aureus [6]", "value": 0.3, "unit": "µg/mL"}, {"measurement": "Activity", "setting": "Staphylococcus aureus [7]", "value": "Time-dependent-effect"}, {"measurement": "metabolised", "setting": "[8]", "value": 71, "unit": "%"}, {"measurement": "clearance", "setting": "[9]", "value": 176, "unit": "mL/min/kg"}, {"measurement": "Activity", "setting": "Staphylococcus aureus [10]", "value": "Active"}, {"measurement": "Activity", "setting": "Staphylococcus aureus [11]", "value": ">10", "unit": "log10CFU"}, {"measurement": "Activity", "setting": "Staphylococcus aureus [12]", "value": 30, "unit": "%"}, {"measurement": "Activity", "setting": "Staphylococcus aureus [13]", "value": "Dose-dependent-effect"}, {"measurement": "MIC", "setting": "Staphylococcus aureus [14]", "value": 0.15, "unit": "µg/mL"}, {"measurement": "Activity", "setting": "Staphylococcus aureus [15]", "value": 45, "unit": "%"}, {"measurement": "fractional inhibitory concentration index (FICI)", "setting": "Staphylococcus aureus [16]", "value": 1}, {"measurement": "inhibition", "setting": "Staphylococcus aureus [17]", "value": "Dose-dependent-effect"}, {"measurement": "Activity", "setting": "Staphylococcus aureus [18]", "value": "Active"}, {"measurement": "fractional inhibitory concentration index (FICI)", "setting": "Staphylococcus aureus [19]", "value": 0.5}, {"measurement": "Activity", "setting": "Staphylococcus aureus [20]", "value": "Dose-dependent-effect"}, {"measurement": "AUC(0-t)", "setting": "[21]", "value": 90.8, "unit": "ng·h/mL"}, {"measurement": "AUC(0-t)", "setting": "[22]", "value": 3150, "unit": "ng·h/mL"}, {"measurement": "Activity", "setting": "Staphylococcus aureus [23]", "value": "Dose-dependent-effect"}, {"measurement": "fold change (FC)", "setting": "Staphylococcus aureus [24]", "value": 200}, {"measurement": "PPB", "setting": "[25]", "value": 99.1, "unit": "%"}, {"measurement": "Activity", "setting": "Staphylococcus aureus [26]", "value": "Not active; Initial Killing Was Observed, But Exhibited Some Re-Growth After 8 To 10 Hrs"}]}]}
